Measured values: ChEMBL document CHEMBL1139044, “Design and synthesis of furoxan-based nitric oxide-releasing glucocorticoid derivatives with potent anti-inflammatory activity and improved safety” (2007)
The source made the active and inactive calls. The rule behind the calls is not given here.

Legend:
Mus musculus [1] = experiment: Antiinflammatory activity in mouse assessed as inhibition of xylene induced ear edema; assay type: functional, organism-based
Osteoblast [2] = experiment: Effect on alkaline phosphatase activity per 100 ml in SD mouse osteoblasts at 10 umol/L after 48 hrs […]; assay type: functional
Osteoblast [3] = experiment: Effect on alkaline phosphatase activity per 100 ml in SD mouse osteoblasts at 0.1 pmol/L after 48 hrs […]
Rattus norvegicus [4] = experiment: Anti-acute-inflammatory activity in rat assessed as carrageenan induced paw edema volume at 21.7 mg/kg after 1 hr; assay type: functional
How it was run: (§1)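 Rats, n = 8 per group, with CMC-Na as the vehicle control. Paw swelling was induced with carrageenan, and edema volume (ml) was recorded hourly from 1 to 6 h. Significance was tested against the CMC-Na group.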

Osteoclast [5] = experiment: Inhibition of survival rate of SD mouse osteoclasts at 10 umol/L after 48 hrs by TRAP assay; assay type: functional, cell-based
Rattus norvegicus [6] = experiment: Anti-acute-inflammatory activity in rat assessed as carrageenan induced paw edema volume at 21.7 mg/kg after 2 hrs; assay type: functional; how it was run: as §1
Osteoblast [7] = experiment: Effect on alkaline phosphatase activity per 100 ml in SD mouse osteoblasts at 1 nmol/L after 48 hrs […]; assay type: functional
Osteoblast [8] = experiment: Effect on alkaline phosphatase activity per 100 ml in SD mouse osteoblasts at 1 pmol/L after 48 hrs […]; assay type: functional
Rattus norvegicus [9] = experiment: Anti-acute-inflammatory activity in rat assessed as carrageenan induced paw edema volume at 21.7 mg/kg after 4 hrs; assay type: functional; how it was run: as §1
Rattus norvegicus [10] = experiment: Anti-acute-inflammatory activity in rat assessed as carrageenan induced paw edema volume at 21.7 mg/kg after 3 hrs; assay type: functional; how it was run: as §1
Rattus norvegicus [11] = experiment: Antihypertension activity in SD rat assessed as diastolic arterial pressure at 43.4 mg/kg for 3 weeks
Rattus norvegicus [12] = experiment: Antihypertension activity in SD rat assessed as heart rate at 43.4 mg/kg for 3 weeks
Osteoclast [13] = experiment: Increase in survival rate of SD mouse osteoclasts at 10 pmol/L to 100 nmol/L after 48 hrs by TRAP assay; assay type: functional, cell-based
Rattus norvegicus [14] = experiment: Anti-acute-inflammatory activity in rat assessed as carrageenan induced paw edema volume at 21.7 mg/kg after 5 hrs; assay type: functional; how it was run: as §1
Osteoclast [15] = experiment: Inhibition of survival rate of SD mouse osteoclasts at 100 nmol/L to 10 umol/L after 48 hrs by TRAP assay; assay type: functional, cell-based
Rattus norvegicus [16] = experiment: Nitric oxide level in SD rat serum at 43.4 mg/kg for 3 weeks by nitrate reductase assay
Rattus norvegicus [17] = experiment: Anti-acute-inflammatory activity in rat assessed as carrageenan induced paw edema volume at 21.7 mg/kg after 6 hrs; assay type: functional; how it was run: as §1
Rattus norvegicus [18] = experiment: Antihypertension activity in SD rat assessed as systolic arterial pressure at 43.4 mg/kg for 3 weeks
Rattus norvegicus [19] = organism: Rattus norvegicus; experiment: Antiinflammatory activity in rat assessed as inhibition of Freund's adjuvant induced arthritis; assay type: functional, organism-based
Rattus norvegicus [20] = experiment: Anti-acute-inflammatory activity in rat assessed as carrageenan induced paw edema volume at 92.9 mg/kg after 2 hrs; assay type: functional; how it was run: as §1
Rattus norvegicus [21] = experiment: Anti-acute-inflammatory activity in rat assessed as carrageenan induced paw edema volume at 46.4 mg/kg after 2 hrs; assay type: functional; how it was run: as §1
Rattus norvegicus [22] = experiment: Anti-acute-inflammatory activity in rat assessed as carrageenan induced paw edema volume at 46.4 mg/kg after 4 hrs; assay type: functional; how it was run: as §1
Mus musculus [23] = experiment: Antihypertension activity in SD mouse assessed as diastolic arterial pressure at 31 mg/kg for 3 weeks; assay type: functional, Artery
How it was run: (§2)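 Animals were assigned to groups (n = 10) and dosed for 3 weeks, with CMC-Na as the vehicle group. Systolic pressure, diastolic pressure and heart rate were recorded 1 h after the last dose using a multi-channel tail-artery blood pressure system.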

Rattus norvegicus [24] = experiment: Anti-acute-inflammatory activity in rat assessed as carrageenan induced paw edema volume at 46.4 mg/kg after 3 hrs; assay type: functional; how it was run: as §1
Rattus norvegicus [25] = experiment: Anti-acute-inflammatory activity in rat assessed as carrageenan induced paw edema volume at 23.2 mg/kg after 5 hrs; assay type: functional; how it was run: as §1
Rattus norvegicus [26] = experiment: Anti-acute-inflammatory activity in rat assessed as carrageenan induced paw edema volume at 92.9 mg/kg after 5 hrs; assay type: functional; how it was run: as §1
Mus musculus [27] = experiment: Nitric oxide level in SD mouse serum at 92.9 mg/kg for 3 weeks by nitrate reductase assay; assay type: functional
How it was run: (§3)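 Animals were dosed for 3 weeks (n = 10) with a CMC-Na vehicle group. After the blood pressure readings, […] was drawn from the femoral artery and serum NO (µmol/L) was determined by nitrate reductase assay.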

Mus musculus [28] = experiment: Antihypertension activity in SD mouse assessed as heart rate at 92.9 mg/kg for 3 weeks; assay type: functional; how it was run: as §2
Rattus norvegicus [29] = experiment: Anti-acute-inflammatory activity in rat assessed as carrageenan induced paw edema volume at 92.9 mg/kg after 1 hr; assay type: functional; how it was run: as §1
Rattus norvegicus [30] = experiment: Anti-acute-inflammatory activity in rat assessed as carrageenan induced paw edema volume at 23.2 mg/kg after 3 hrs; assay type: functional; how it was run: as §1
Mus musculus [31] = experiment: Antihypertension activity in SD mouse assessed as systolic arterial pressure at 31 mg/kg for 3 weeks; assay type: functional, Artery; how it was run: as §2
Mus musculus [32] = experiment: Antihypertension activity in SD mouse assessed as systolic arterial pressure at 92.9 mg/kg for 3 weeks; assay type: functional, Artery; how it was run: as §2
Rattus norvegicus [33] = experiment: Anti-acute-inflammatory activity in rat assessed as carrageenan induced paw edema volume at 92.9 mg/kg after 4 hrs; assay type: functional; how it was run: as §1
Rattus norvegicus [34] = experiment: Anti-acute-inflammatory activity in rat assessed as carrageenan induced paw edema volume at 23.2 mg/kg after 2 hrs; assay type: functional; how it was run: as §1
Mus musculus [35] = experiment: Antihypertension activity in SD mouse assessed as diastolic arterial pressure at 92.9 mg/kg for 3 weeks; assay type: functional, Artery; how it was run: as §2
Mus musculus [36] = experiment: Antihypertension activity in SD mouse assessed as heart rate at 31 mg/kg for 3 weeks; assay type: functional; how it was run: as §2
Rattus norvegicus [37] = organism: Rattus norvegicus; experiment: Anti-subacute-inflammatory activity in rat assessed as inhibition cotton pellet induced granuloma formation; assay type: functional, organism-based
Rattus norvegicus [38] = experiment: Anti-acute-inflammatory activity in rat assessed as carrageenan induced paw edema volume at 46.4 mg/kg after 6 hrs; assay type: functional; how it was run: as §1
Rattus norvegicus [39] = experiment: Anti-acute-inflammatory activity in rat assessed as carrageenan induced paw edema volume at 46.4 mg/kg after 1 hr; assay type: functional; how it was run: as §1
Rattus norvegicus [40] = experiment: Anti-acute-inflammatory activity in rat assessed as carrageenan induced paw edema volume at 92.9 mg/kg after 3 hrs; assay type: functional; how it was run: as §1
Rattus norvegicus [41] = experiment: Anti-acute-inflammatory activity in rat assessed as carrageenan induced paw edema volume at 23.2 mg/kg after 1 hr; assay type: functional; how it was run: as §1
Rattus norvegicus [42] = experiment: Anti-acute-inflammatory activity in rat assessed as carrageenan induced paw edema volume at 46.4 mg/kg after 5 hrs; assay type: functional; how it was run: as §1
Rattus norvegicus [43] = experiment: Anti-acute-inflammatory activity in rat assessed as carrageenan induced paw edema volume at 92.9 mg/kg after 6 hrs; assay type: functional; how it was run: as §1
Rattus norvegicus [44] = experiment: Anti-acute-inflammatory activity in rat assessed as carrageenan induced paw edema volume at 23.2 mg/kg after 4 hrs; assay type: functional; how it was run: as §1
Rattus norvegicus [45] = experiment: Anti-acute-inflammatory activity in rat assessed as carrageenan induced paw edema volume at 23.2 mg/kg after 6 hrs; assay type: functional; how it was run: as §1
Mus musculus [46] = experiment: Nitric oxide level in SD mouse serum at 31 mg/kg for 3 weeks by nitrate reductase assay; assay type: functional; how it was run: as §3

With `CC(CCOc1no[n+]([O-])c1S(=O)(=O)c1ccccc1)OC(=O)CCC(=O)OCC(=O)[C@@]1(O)CC[C@H]2[C@@H]3CCC4=CC(=O)CC[C@]4(C)[C@H]3[C@@H](O)C[C@@]21C` (some centres not stated) the Activity (Mus musculus [1]) was “Active”.

For `C[C@]12CCC(=O)C=C1CC[C@@H]1[C@@H]2[C@@H](O)C[C@@]2(C)[C@H]1CC[C@]2(O)C(=O)CO` [HYDROCORTISONE], the Activity (Osteoblast [2]) was 2.26 U, the Activity (Osteoblast [3]) was 2.07 U and the Activity (Rattus norvegicus [4]) was 0.15 mL. The Activity (Osteoclast [5]) was “Active”, the Activity (Rattus norvegicus [6]) was 0.25 mL and the Activity (Osteoblast [7]) was 2.66 U. The Activity (Osteoblast [8]) was 2.69 U, the Activity (Rattus norvegicus [9]) was 0.85 mL and the Activity (Rattus norvegicus [10]) was 0.54 mL. The Activity (Rattus norvegicus [11]) was 109.6 mmHg, the Activity (Rattus norvegicus [12]) was 365.2 and the Activity (Osteoclast [13]) was “Active”. For the same molecule, the Activity (Rattus norvegicus [14]) was 0.98 mL, the Activity (Osteoclast [15]) was “Active” and the Activity (Rattus norvegicus [16]) was 28 µmol/L. The Activity (Rattus norvegicus [17]) was 1.02 mL and the Activity (Rattus norvegicus [18]) was 156.7 mmHg.

`C[C@]12CCC(=O)C=C1CC[C@@H]1[C@@H]2[C@@H](O)C[C@@]2(C)[C@H]1CC[C@]2(O)C(=O)COC(=O)CCC(=O)OCCOCCOc1no[n+]([O-])c1S(=O)(=O)c1ccccc1` was tested, and the Activity (Osteoblast [2]) was 1.54 U, the Activity (Rattus norvegicus [19]) was “Active” and the Activity (Rattus norvegicus [20]) was 0.22 mL. The Activity (Rattus norvegicus [21]) was 0.24 mL, the Activity (Rattus norvegicus [22]) was 0.94 mL and the Activity (Osteoblast [3]) was 1.89 U. The Activity (Mus musculus [23]) was 97.8 mmHg, the Activity (Rattus norvegicus [24]) was 0.56 mL and the Activity (Rattus norvegicus [25]) was 1.12 mL. For the same molecule, the Activity (Rattus norvegicus [26]) was 0.8 mL, the Activity (Mus musculus [27]) was 40.9 µmol/L and the Activity (Mus musculus [28]) was 379.3. It also gave an Activity (Osteoblast [7]) of 2.97 U, an Activity (Rattus norvegicus [29]) of 0.12 mL and an Activity (Rattus norvegicus [30]) of 0.74 mL. For the same molecule, the Activity (Mus musculus [31]) was 144.5 mmHg, the Activity (Mus musculus [32]) was 137.8 mmHg and the Activity (Rattus norvegicus [33]) was 0.65 mL. It also gave an Activity (Rattus norvegicus [34]) of 0.39 mL, an Activity (Osteoblast [8]) of 2.24 U and an Activity (Mus musculus [35]) of 86.9 mmHg. The Activity (Mus musculus [36]) was 360.3, the Activity (Rattus norvegicus [37]) was “Dose-dependent effect” and the Activity (Rattus norvegicus [38]) was 0.92 mL. It also gave an Activity (Rattus norvegicus [39]) of 0.13 mL, an Activity (Rattus norvegicus [40]) of 0.41 mL and an Activity (Rattus norvegicus [41]) of 0.1 mL. The Activity (Rattus norvegicus [42]) was 0.95 mL, the Activity (Rattus norvegicus [43]) was 0.81 mL and the Activity (Rattus norvegicus [44]) was 0.99 mL. For the same molecule, the Activity (Mus musculus [1]) was “Active”, the Activity (Rattus norvegicus [45]) was 1.07 mL and the Activity (Mus musculus [46]) was 31 µmol/L.

With `C[C@]12CCC(=O)C=C1CC[C@@H]1[C@@H]2[C@@H](O)C[C@@]2(C)[C@H]1CC[C@]2(O)C(=O)COC(=O)CCC(=O)OCCCCOc1no[n+]([O-])c1S(=O)(=O)c1ccccc1` the Activity (Mus musculus [1]) was “Active”.
